Reference: ChEMBL document CHEMBL3804768, “Structure-Activity Relationship Studies of Mitogen Activated Protein Kinase Interacting Kinase (MNK) 1 and 2 and BCR-ABL1 Inhibitors Targeting Chronic Myeloid Leukemic Cells” (J Med Chem, 2016)
Converted amounts (≈) assume the structure as drawn. The source made the active and inactive calls. No cut-off for these calls is given here.

What was measured:
K562 [1] = test: Antitumor activity against human K562 cells over expressing eIF4E xenografted in po dosed NOD-SCID mouse assessed as tumor growth inhibition administered qd through oral gavage for 14 days; format: functional, organism-based
Outline: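 Female SCID mice, 7-10 weeks old, received 1 x 10^7 K562 eIF4E-overexpressing cells subcutaneously. At tumor volumes of 75-245 mm³ (w²×l/2) mice were randomized and gavaged once daily for 14 days at 10 mL/kg.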

[2] = molecular target: T1, Fibroblast growth factor receptor 2 (Homo sapiens, UniProt P21802); test: Inhibition of human recombinant FGFR2 expressed in sf21 cells at 1 uM using Poly(Glu:Tyr) as substrate in presence of [gamma32P]ATP
Target sequence in this assay (P21802 22-821 limits assumed): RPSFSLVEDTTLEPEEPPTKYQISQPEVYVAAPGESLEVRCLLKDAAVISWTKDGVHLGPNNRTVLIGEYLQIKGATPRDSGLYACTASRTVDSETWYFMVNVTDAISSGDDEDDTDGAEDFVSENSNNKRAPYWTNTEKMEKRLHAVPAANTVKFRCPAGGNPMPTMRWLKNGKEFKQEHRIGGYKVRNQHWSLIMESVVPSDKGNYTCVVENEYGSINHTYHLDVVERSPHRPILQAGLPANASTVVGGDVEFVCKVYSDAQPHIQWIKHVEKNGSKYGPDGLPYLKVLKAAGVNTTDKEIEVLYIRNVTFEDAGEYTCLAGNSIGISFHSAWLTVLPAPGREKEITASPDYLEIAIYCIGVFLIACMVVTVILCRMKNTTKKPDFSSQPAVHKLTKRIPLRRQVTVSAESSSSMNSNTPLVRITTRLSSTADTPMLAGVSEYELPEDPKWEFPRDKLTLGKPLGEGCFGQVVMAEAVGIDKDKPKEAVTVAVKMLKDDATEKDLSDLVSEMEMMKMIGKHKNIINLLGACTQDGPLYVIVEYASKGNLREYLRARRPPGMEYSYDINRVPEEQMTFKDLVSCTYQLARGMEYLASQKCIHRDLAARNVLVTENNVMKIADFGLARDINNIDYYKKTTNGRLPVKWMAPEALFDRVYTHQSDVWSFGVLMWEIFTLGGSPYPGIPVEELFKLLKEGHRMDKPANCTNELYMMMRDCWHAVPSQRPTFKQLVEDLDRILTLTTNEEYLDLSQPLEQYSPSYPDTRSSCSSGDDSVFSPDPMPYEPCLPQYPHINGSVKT

Mus musculus = test: In vivo inhibition of MNK1/MNK2 in NOD-SCID mouse tumor xenografted with human K562 cells over expressing eIF4E assessed as inhibition of eIF4E phosphorylation at Ser209 at 50 mg/kg, po qd adminstered through oral gavage measured 4 hrs post dose by AlphaScreen SureFire assay; format: functional, organism-based
Outline: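 Tumors were excised after the final day-14 oral dose (50 mg/kg) and flash frozen, then homogenized in SureFire lysis buffer with protease and phosphatase inhibitors. Lysate protein was normalized to 0.5 mg/mL by A280. Phospho-eIF4E Ser209 was read by AlphaScreen SureFire with 2 h acceptor and 2 h donor incubations at room temperature. Inhibition was calculated against the 0 h control signal.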

[3] = molecular target: T2, Mast/stem cell growth factor receptor Kit (Homo sapiens, UniProt P10721); test: Inhibition of human recombinant c-KIT expressed in insect cells using Poly(Glu:Tyr) as substrate in presence of [gamma32P]ATP
T2 sequence (P10721 whole entry): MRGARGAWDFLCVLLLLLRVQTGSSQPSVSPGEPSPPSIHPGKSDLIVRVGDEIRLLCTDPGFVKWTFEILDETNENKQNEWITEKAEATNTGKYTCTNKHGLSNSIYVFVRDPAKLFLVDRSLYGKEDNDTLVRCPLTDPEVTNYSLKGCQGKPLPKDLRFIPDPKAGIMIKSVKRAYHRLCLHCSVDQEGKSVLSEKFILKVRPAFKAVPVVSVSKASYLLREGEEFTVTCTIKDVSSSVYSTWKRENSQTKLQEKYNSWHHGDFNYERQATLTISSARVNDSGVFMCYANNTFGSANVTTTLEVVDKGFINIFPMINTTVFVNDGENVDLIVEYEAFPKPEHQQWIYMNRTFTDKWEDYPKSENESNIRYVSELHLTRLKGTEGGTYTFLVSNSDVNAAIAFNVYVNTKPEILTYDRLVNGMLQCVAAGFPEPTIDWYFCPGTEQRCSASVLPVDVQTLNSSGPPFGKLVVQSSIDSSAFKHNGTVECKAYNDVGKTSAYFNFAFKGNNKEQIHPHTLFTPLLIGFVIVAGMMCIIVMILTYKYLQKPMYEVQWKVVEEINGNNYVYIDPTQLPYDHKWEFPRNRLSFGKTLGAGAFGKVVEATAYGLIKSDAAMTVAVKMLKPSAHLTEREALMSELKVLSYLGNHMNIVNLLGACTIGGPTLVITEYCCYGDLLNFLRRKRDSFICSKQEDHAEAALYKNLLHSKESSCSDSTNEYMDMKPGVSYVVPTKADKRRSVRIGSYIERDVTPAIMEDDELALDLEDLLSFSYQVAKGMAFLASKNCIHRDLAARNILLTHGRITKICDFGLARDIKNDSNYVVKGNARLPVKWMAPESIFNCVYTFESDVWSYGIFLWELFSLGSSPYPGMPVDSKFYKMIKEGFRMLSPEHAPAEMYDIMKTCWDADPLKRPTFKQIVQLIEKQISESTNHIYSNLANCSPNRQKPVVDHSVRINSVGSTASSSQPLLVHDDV

Cytochrome P450 2D6 = Cytochrome P450 2D6 (Homo sapiens, UniProt P10635); test: Inhibition of CYP2D6 (unknown origin); format: ADME
[4] = Permeability of compound by PAMPA; format: ADME; details: read-out: permeability
[5] = molecular target: Platelet-derived growth factor receptor alpha (Homo sapiens, UniProt P16234); test: Inhibition of human recombinant PDGFRalpha expressed in sf21 cells at 1 uM using Poly(Glu:Tyr) as substrate in presence of [gamma32P]ATP
[6] = molecular target: MAP kinase-interacting serine/threonine-protein kinase 2 (Homo sapiens, UniProt Q9HBH9); test: Inhibition of N-terminal GST-tagged MNK2 kinase domain (72 to 385 residues) (unknown origin) expressed in Escherichia coli BL21(DE3) cells using JH3 peptide substrate preincubated for 10 mins followed by substrate addition measured after 60 mins by mobility shift assay
[7] = Oral bioavailability in CD1 mouse at 50 mg/kg; format: ADME, organism-based; details: in vivo
[8] = molecular target: T3, Platelet-derived growth factor receptor beta (Homo sapiens, UniProt P09619); test: Inhibition of human recombinant PDGFRbeta expressed in sf21 cells using Poly(Glu:Tyr) as substrate in presence of [gamma32P]ATP
T3 sequence (P09619 whole entry): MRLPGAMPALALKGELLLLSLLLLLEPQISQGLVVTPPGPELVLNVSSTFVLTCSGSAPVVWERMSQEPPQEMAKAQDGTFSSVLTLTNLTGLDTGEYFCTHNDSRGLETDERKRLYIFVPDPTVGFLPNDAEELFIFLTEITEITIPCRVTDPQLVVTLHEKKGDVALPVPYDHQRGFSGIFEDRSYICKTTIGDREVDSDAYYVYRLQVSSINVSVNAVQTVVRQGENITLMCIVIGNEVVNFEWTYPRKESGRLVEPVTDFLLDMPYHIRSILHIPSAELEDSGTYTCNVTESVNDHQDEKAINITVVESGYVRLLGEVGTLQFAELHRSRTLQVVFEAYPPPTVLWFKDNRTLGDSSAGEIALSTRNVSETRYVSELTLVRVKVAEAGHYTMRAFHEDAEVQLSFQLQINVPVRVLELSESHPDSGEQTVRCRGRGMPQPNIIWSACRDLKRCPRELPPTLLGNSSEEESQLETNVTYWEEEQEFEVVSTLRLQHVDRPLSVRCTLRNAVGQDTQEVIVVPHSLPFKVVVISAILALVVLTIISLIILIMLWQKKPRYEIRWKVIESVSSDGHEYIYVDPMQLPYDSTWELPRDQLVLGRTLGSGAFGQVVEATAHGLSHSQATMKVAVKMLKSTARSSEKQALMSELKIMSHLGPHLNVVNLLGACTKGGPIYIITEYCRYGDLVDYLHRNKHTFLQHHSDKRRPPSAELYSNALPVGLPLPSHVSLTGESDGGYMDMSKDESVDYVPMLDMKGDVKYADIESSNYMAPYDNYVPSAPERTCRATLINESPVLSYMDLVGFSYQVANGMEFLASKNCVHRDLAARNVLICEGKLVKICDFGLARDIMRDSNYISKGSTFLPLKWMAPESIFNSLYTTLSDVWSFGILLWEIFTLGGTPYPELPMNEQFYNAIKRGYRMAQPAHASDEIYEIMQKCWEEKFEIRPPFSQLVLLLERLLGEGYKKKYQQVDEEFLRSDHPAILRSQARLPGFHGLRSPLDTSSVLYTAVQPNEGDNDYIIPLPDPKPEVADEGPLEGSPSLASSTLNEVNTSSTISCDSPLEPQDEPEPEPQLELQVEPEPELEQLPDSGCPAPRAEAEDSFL

[9] = Antiproliferative activity against human BV173 cells after 48 hrs by Cell-Titer-Glo luminescent cell viability assay; format: functional; details: BV-173, 48 h
Outline: (§1)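 Cells seeded at 5000 per well in growth medium, exposed to serial doses from 0.003 μM to 50 μM for 48 h at 37 °C, 5% CO2. Viability was read by CellTiter-Glo luminescence and GI50 taken from the dose-response curve. Dose response was run in triplicate and the curve repeated twice. K562 eIF4E-overexpressing cells were cultured in RPMI with 10% FBS.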

[10] = molecular target: Proto-oncogene tyrosine-protein kinase receptor Ret (Homo sapiens, UniProt P07949); test: Inhibition of human recombinant RET expressed in sf21 cells at 1 uM using Poly(Glu:Tyr) as substrate in presence of [gamma32P]ATP
K562 [11] = test: Antiproliferative activity against human K562 cells after 48 hrs by Cell-Titer-Glo luminescent cell viability assay; format: functional; details: K562, 48 h; outline: as §1
[12] = molecular target: Tyrosine-protein kinase ABL1 (Homo sapiens, UniProt P00519, T315I); test: Inhibition of full length human recombinant N-terminal His-tagged ABL (2 to 1130 residues) T315I mutant expressed in baculovirus expression system using FL-peptide 2 substrate preincubated for 10 mins followed by substrate addition measured after 60 mins by mobility shift assay
Outline: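 Buffer is 100 mM HEPES pH 7.5, 10 mM MgCl2, 0.004% Tween 20, 1 mM DTT, 0.003% Brij L23. Enzyme and compound sit 10 min before ATP/substrate is added. The reaction runs 60 min at room temperature, is stopped with 10 mM EDTA, and is read by mobility shift.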

[13] = Cmax in CD1 mouse at 50 mg/kg, po; format: ADME, organism-based; design: dose 50 mg/kg, route oral; details: in vivo
[14] = Antiproliferative activity against human KCL22 cells after 48 hrs by Cell-Titer-Glo luminescent cell viability assay; format: functional; details: KCL-22, 48 h
Bcr/Abl fusion protein = Bcr/Abl fusion protein (Homo sapiens, UniProt P00519); test: Inhibition of BCR fused full length human recombinant N-terminal His-tagged ABL (2 to 1130 residues) expressed in baculovirus expression system using FL-peptide 2 substrate preincubated for 10 mins followed by substrate addition measured after 60 mins by mobility shift assay
[15] = molecular target: T1, Fibroblast growth factor receptor 2; test: Inhibition of human recombinant FGFR2 expressed in sf21 cells using Poly(Glu:Tyr) as substrate in presence of [gamma32P]ATP
Target sequence in this assay (P21802 whole entry): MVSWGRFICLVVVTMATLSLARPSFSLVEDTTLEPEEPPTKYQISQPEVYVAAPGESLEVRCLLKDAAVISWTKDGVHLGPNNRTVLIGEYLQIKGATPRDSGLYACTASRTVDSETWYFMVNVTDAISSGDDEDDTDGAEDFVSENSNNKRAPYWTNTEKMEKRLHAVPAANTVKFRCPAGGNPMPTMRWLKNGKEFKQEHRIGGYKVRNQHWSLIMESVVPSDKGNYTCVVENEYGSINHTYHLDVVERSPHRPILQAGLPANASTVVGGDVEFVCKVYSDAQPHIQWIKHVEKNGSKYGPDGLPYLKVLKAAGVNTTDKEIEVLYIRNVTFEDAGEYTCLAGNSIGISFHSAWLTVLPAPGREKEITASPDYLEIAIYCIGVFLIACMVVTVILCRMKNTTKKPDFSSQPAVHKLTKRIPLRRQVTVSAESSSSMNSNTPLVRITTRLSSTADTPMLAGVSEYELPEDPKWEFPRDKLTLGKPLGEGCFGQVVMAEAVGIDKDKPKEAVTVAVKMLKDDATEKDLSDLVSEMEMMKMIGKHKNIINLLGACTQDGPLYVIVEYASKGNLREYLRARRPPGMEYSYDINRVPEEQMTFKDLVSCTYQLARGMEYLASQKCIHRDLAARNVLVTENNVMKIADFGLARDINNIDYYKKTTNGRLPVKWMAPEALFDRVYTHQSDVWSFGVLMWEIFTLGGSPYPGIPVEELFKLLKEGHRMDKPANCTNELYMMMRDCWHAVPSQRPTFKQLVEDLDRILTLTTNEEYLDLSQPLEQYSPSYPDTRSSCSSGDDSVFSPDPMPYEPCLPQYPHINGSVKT

[16] = AUC in CD1 mouse at 50 mg/kg, po; format: ADME, organism-based; details: in vivo
[17] = molecular target: Vascular endothelial growth factor receptor 2 (Homo sapiens, UniProt P35968); test: Inhibition of human recombinant VEGFR2 expressed in sf21 cells at 1 uM using Poly(Glu:Tyr) as substrate in presence of [gamma32P]ATP
Vascular endothelial growth factor receptor 2, sequence (P35968 whole entry): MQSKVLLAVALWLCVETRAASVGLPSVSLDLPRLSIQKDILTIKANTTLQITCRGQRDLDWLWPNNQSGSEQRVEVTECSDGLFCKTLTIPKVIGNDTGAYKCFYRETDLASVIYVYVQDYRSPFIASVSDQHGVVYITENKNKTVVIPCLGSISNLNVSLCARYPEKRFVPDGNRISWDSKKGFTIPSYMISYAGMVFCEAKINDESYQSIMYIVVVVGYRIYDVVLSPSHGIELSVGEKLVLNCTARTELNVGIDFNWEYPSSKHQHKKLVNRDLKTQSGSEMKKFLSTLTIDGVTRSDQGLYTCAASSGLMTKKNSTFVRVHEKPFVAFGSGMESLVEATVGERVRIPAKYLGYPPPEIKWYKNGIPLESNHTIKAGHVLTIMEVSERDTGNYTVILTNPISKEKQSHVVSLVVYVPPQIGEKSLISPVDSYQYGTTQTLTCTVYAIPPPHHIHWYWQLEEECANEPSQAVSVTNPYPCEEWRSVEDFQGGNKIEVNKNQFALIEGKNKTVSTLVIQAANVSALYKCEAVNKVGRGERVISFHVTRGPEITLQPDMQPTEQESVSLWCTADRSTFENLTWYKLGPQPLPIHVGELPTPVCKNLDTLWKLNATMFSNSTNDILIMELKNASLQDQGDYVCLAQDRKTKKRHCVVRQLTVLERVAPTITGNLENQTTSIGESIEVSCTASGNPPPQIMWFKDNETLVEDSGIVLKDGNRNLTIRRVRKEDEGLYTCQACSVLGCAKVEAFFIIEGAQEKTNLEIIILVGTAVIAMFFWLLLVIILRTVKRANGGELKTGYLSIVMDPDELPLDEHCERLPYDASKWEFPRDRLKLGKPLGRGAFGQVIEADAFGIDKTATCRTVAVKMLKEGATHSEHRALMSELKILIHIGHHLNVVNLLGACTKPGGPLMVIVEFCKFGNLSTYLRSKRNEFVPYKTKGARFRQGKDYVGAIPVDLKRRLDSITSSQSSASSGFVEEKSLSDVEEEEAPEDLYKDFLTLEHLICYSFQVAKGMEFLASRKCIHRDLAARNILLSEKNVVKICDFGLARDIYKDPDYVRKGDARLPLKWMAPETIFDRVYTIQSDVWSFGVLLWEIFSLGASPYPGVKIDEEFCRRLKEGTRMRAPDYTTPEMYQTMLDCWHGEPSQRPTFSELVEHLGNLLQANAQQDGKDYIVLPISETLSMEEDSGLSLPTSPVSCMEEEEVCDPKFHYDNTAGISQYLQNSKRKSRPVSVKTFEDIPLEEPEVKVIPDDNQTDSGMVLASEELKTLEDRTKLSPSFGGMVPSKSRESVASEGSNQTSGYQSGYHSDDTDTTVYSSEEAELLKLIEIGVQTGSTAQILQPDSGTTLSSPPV

[18] = Thermodynamic solubility in pH 4 pION buffer at 500 uM incubated for 18 hrs by UV-spectrophotometry; format: physicochemical; details: read-out: Therm_solubility
[19] = molecular target: T3, Platelet-derived growth factor receptor beta; test: Inhibition of human recombinant PDGFRbeta expressed in sf21 cells at 1 uM using Poly(Glu:Tyr) as substrate in presence of [gamma32P]ATP
[20] = Thermodynamic solubility in pH 7 pION buffer at 500 uM incubated for 18 hrs by UV-spectrophotometry; format: physicochemical; details: read-out: Therm_solubility
[21] = molecular target: Receptor-type tyrosine-protein kinase FLT3 (Homo sapiens) (UniProt P36888); test: Inhibition of human recombinant FLT3 expressed in sf21 cells at 1 uM using Poly(Glu:Tyr) as substrate in presence of [gamma32P]ATP
[22] = molecular target: T2, Mast/stem cell growth factor receptor Kit; test: Inhibition of human recombinant c-KIT expressed in insect cells at 1 uM using Poly(Glu:Tyr) as substrate in presence of [gamma32P]ATP
[23] = Antiproliferative activity against human EM2 cells after 48 hrs by Cell-Titer-Glo luminescent cell viability assay; format: functional; details: EM-2, 48 h; outline: as §1
[24] = Antiproliferative activity against human JURL-MK1 cells after 48 hrs by Cell-Titer-Glo luminescent cell viability assay; format: functional; details: JURL-MK1, 48 h

Structure (SMILES) | TGI (K562 [1]) | inhibition [2] [%] | inhibition (Mus musculus) | IC50 [3] [nM] | IC50 (Cytochrome P450 2D6) [nM] | Papp [4] [×10⁻⁶ cm/s] | inhibition [5] [%] | IC50 [6] [nM] | bioavailability [7] [%] | IC50 [8] [nM] | GI50 [9] [nM] | inhibition [10] [%] | GI50 (K562 [11]) [nM] | IC50 [12] [nM] | Cmax [13] [ng/mL] | GI50 [14] [nM] | IC50 (Bcr/Abl fusion protein) [nM] | IC50 [15] [nM] | AUC [16] [ng·h/mL] | inhibition [17] [%] | further results
CN1CCN(Cc2ccc(NC(=O)CNc3ccc(-c4ccc(NC(=O)C5CC5)nc4)cc3F)cc2C(F)(F)F)CC1 | Dose-dependent effect | > 99 | Active | 1510 | > 30000 | 30.6 | > 99 | 10 | 31 | 1050 | 1 | > 99 | 12 | 20 | 1210 | 13 | 10 | 272 | 5130 | > 99 | solubility thermodynamic at 18 h, 500 µM [18]: 183 µg/mL (≈ 313 µM); inhibition [19]: > 99%; solubility thermodynamic at 18 h, 500 µM [20]: 3.8 µg/mL (≈ 6.5 µM); inhibition [21]: > 99%; inhibition [22]: > 99%; GI50 [23]: 1 nM; GI50 [24]: 1 nM
CCN1CCN(Cc2ccc(NC(=O)CNc3ccc(-c4ccc(NC(=O)C5CC5)nc4)cc3)cc2C(F)(F)F)CC1 | Dose-dependent effect | > 99 | Active | 888 | > 30000 | 34.5 | > 99 | 16 | 80 | 1080 | 30 | > 99 | 58 | 50 | 2490 | 50 | 89 | 930 | 14300 | > 99 | solubility thermodynamic at 18 h, 500 µM [18]: 128 µg/mL (≈ 220 µM); inhibition [19]: > 99%; solubility thermodynamic at 18 h, 500 µM [20]: 0.1 µg/mL (≈ 0.172 µM); inhibition [21]: > 99%; inhibition [22]: > 99%; GI50 [23]: 15 nM; GI50 [24]: 30 nM
